Results published in ChEMBL document CHEMBL1126705, “16 beta-([18F]fluoro)estrogens: systematic investigation of a new series of fluorine-18-labeled estrogens as potential imaging agents for estrogen-receptor-positive breast tumors” (J Med Chem, 1993).
Each block holds one molecule with its values, some of them ahead of it.

Legend:
[1] = biological target: T1, Alpha-fetoprotein (Rattus norvegicus) (UniProt P02773); test: Relative binding affinity for Alphafetoprotein
T1 sequence (whole entry): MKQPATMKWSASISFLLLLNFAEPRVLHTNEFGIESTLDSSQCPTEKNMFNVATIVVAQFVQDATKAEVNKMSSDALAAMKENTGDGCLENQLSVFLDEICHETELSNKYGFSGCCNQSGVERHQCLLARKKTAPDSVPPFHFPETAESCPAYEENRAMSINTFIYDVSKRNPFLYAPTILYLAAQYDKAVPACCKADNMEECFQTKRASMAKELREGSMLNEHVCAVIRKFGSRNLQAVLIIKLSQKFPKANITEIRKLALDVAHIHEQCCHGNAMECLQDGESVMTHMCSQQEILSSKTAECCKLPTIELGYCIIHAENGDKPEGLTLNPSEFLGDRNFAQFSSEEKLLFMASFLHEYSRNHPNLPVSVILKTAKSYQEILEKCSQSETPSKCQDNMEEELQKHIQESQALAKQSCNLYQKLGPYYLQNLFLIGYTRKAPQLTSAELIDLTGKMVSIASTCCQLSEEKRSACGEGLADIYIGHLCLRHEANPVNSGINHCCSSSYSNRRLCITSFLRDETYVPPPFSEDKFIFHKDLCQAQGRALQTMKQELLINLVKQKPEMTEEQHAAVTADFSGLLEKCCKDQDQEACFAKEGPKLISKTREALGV

[2] = Partition coefficient (logP); type: physicochemical; conditions: octanol/water
Method in brief: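 Octanol/water log P estimated from log k'w measured by reversed-phase HPLC (Minick method) on a C8 silica column.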

[3] = biological target: T2, Sex hormone-binding globulin (Homo sapiens) (UniProt P04278); test: Relative binding affinity against sex steroid binding protein (SBP)
T2 sequence (whole entry): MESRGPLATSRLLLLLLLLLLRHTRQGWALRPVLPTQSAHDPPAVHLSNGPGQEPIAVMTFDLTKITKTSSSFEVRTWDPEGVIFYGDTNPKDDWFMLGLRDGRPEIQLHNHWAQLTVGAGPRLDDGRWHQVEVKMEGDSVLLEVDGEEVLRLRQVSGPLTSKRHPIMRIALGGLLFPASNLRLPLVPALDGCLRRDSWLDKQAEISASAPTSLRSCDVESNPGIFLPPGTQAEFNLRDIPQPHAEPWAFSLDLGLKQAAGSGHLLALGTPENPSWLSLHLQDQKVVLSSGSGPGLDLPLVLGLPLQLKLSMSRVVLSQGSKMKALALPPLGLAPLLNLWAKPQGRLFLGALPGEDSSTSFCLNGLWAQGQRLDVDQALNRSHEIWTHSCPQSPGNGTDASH

[4] = biological target: T3, Estrogen receptor (Rattus norvegicus) (UniProt P06211+Q62986)
[5] = biological target: T3, Estrogen receptor (Rattus norvegicus); remark: listed apart in the source
[6] = test system: Rattus norvegicus; test: Tested in vivo for the biodistribution in blood of female rat at 1 hour after intravenous dose of 50 microCi of drug in 10%ethanol saline; type: ADME, organism-based
Method in brief: (§1)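 Ether-anesthetized 25-day-old female Sprague-Dawley rats (~40–53 g) got the [18F] tracer in 10% ethanol saline via femoral vein. Rats were decapitated at 1 or 3 h, and blood and organs were weighed and gamma-counted. Values are % injected dose/g as mean ± SD, n = 5 per time point.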

[7] = test system: Rattus norvegicus; test: Tested in vivo for the biodistribution in rat uterus/blood after 3 hours following an intravenous dose of 50 microCi of drug in 10%ethanol saline; type: ADME, organism-based
Method in brief: (§2)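 Female Sprague-Dawley rats, 25 days old (~40–53 g), ether-anesthetized, given the 18F-labeled estrogen iv via femoral vein in 10% ethanol saline. […] Others were sacrificed by decapitation at 1 or 3 h. Blood and organs were excised, weighed and gamma counted as % injected dose/g, mean ± SD, typically n = 5 (4–6).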

[8] = test system: Rattus norvegicus; test: Tested in vivo for the biodistribution in rat kidney after 3 hours following an intravenous dose of 50 microCi of drug in 10%ethanol saline; type: ADME, organism-based; method in brief: as §1
[9] = test system: Rattus norvegicus; test: Tested in vivo for the biodistribution in rat fat after 3 hours following an intravenous dose of 50 microCi of drug in 10%ethanol saline; type: ADME, organism-based, Adipose tissue; method in brief: as §1
[10] = test system: Rattus norvegicus; test: Tested in vivo for the biodistribution in rat muscle at 1 hour after intravenous dose of 50 microCi of the drug and 15 ug of estradiol; type: ADME, organism-based, Muscle tissue
Method in brief: (§3)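 Immature (25-day-old) female Sprague-Dawley rats, ether-anesthetized, given the fluorine-18-labeled estrogen by femoral vein injection in 10% ethanol saline. […] Other groups were killed by decapitation at 1 or 3 h. Blood and organs were weighed and gamma-counted. Data are % injected dose/g, mean ± SD, typically n = 5 per group.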

[11] = test system: Rattus norvegicus; test: Tested in vivo for the biodistribution in rat uterus/blood at 1 hour after intravenous dose of 50 microCi of the drug and 15 ug of estradiol; type: ADME, organism-based; method in brief: as §2
[12] = test system: Rattus norvegicus; test: Tested in vivo for the biodistribution in blood of female rat after 3 hours following an intravenous dose of 50 microCi of drug in 10%ethanol saline; type: ADME, organism-based; method in brief: as §1
[13] = test system: Rattus norvegicus; test: Tested in vivo for the biodistribution in rat uterus/muscle at 1 hour after intravenous dose of 50 microCi of drug in 10%ethanol saline; type: ADME, organism-based, Muscle tissue; method in brief: as §2
[14] = test system: Rattus norvegicus; test: Tested in vivo for the biodistribution in rat thymus at 1 hour after intravenous dose of 50 microCi of the drug and 15 ug of estradiol; type: ADME, organism-based; method in brief: as §3
[15] = test system: Rattus norvegicus; test: Tested in vivo for the biodistribution in rat uterus/blood at 1 hour after intravenous dose of 50 microCi of drug in 10%ethanol saline; type: ADME, organism-based; method in brief: as §2
[16] = test system: Rattus norvegicus; test: Tested in vivo for the biodistribution in rat ovaries at 1 hour after intravenous dose of 50 microCi of the drug and 15 ug of estradiol; type: ADME, organism-based, Female gonad; method in brief: as §3
[17] = test system: Rattus norvegicus; test: Tested in vivo for the biodistribution in rat uterus/muscle at 1 hour after intravenous dose of 50 microCi of the drug and 15 ug of estradiol; type: ADME, organism-based, Muscle tissue; method in brief: as §2
[18] = test system: Rattus norvegicus; test: Tested in vivo for the biodistribution in rat ovaries at 1 hour after intravenous dose of 50 microCi of drug in 10%ethanol saline; type: ADME, organism-based, Female gonad; method in brief: as §3
[19] = test system: Rattus norvegicus; test: Tested in vivo for the biodistribution in rat liver at 1 hour after intravenous dose of 50 microCi of the drug and 15 u g of estradiol; type: ADME, organism-based; method in brief: as §3
[20] = test system: Rattus norvegicus; test: Tested in vivo for the biodistribution in rat liver after 3 hours following an intravenous dose of 50 microCi of drug in 10%ethanol saline; type: ADME, organism-based; method in brief: as §3
[21] = test system: Rattus norvegicus; test: Tested in vivo for the biodistribution in rat fat at 1 hour after intravenous dose of 50 microCi of drug in 10%ethanol saline; type: ADME, organism-based, Adipose tissue; method in brief: as §1
[22] = test system: Rattus norvegicus; test: Tested in vivo for the biodistribution in rat uterus at 1 hour after intravenous dose of 50 microCi of drug in 10%ethanol saline; type: ADME, organism-based; method in brief: as §2
[23] = test system: Rattus norvegicus; test: Tested in vivo for the biodistribution in rat liver at 1 hour after intravenous dose of 50 microCi of drug in 10%ethanol saline; type: ADME, organism-based; method in brief: as §3
[24] = test system: Rattus norvegicus; test: Tested in vivo for the biodistribution in rat kidney at 1 hour after intravenous dose of 50 microCi of the drug and 15 u g of estradiol; type: ADME, organism-based; method in brief: as §3
[25] = test system: Rattus norvegicus; test: Tested in vivo for the biodistribution in rat muscle at 1 hour after intravenous dose of 50 microCi of drug in 10%ethanol saline; type: ADME, organism-based, Muscle tissue; method in brief: as §3
[26] = test system: Rattus norvegicus; test: Tested in vivo for the biodistribution in rat ovaries after 3 hours following an intravenous dose of 50 microCi of drug in 10%ethanol saline; type: ADME, organism-based, Female gonad; method in brief: as §3
[27] = test system: Rattus norvegicus; test: Tested in vivo for the biodistribution in rat bone at 1 hour after intravenous dose of 50 microCi of drug in 10%ethanol saline; type: ADME, organism-based, Bone element; method in brief: as §1
[28] = test system: Rattus norvegicus; test: Tested in vivo for the biodistribution in blood of female rat at 1 hour after intravenous dose of 50 microCi of the drug and 15 u g of estradiol; type: ADME, organism-based
[29] = test system: Rattus norvegicus; test: Tested in vivo for the biodistribution in rat bone after 3 hours following an intravenous dose of 50 microCi of drug in 10%ethanol saline; type: ADME, organism-based, Bone element; method in brief: as §1
[30] = test system: Rattus norvegicus; test: Tested in vivo for the biodistribution in rat thymus at 1 hour after intravenous dose of 50 microCi of drug in 10%ethanol saline; type: ADME, organism-based; method in brief: as §3
[31] = test system: Rattus norvegicus; test: Tested in vivo for the biodistribution in rat kidney at 1 hour after intravenous dose of 50 microCi of drug in 10%ethanol saline; type: ADME, organism-based; method in brief: as §1
[32] = test system: Rattus norvegicus; test: Tested in vivo for the biodistribution in rat bone at 1 hour after intravenous dose of 50 microCi of the drug and 15 ug of estradiol; type: ADME, organism-based, Bone element
[33] = test system: Rattus norvegicus; test: Tested in vivo for the biodistribution in rat thymus after 3 hours following an intravenous dose of 50 microCi of drug in 10%ethanol saline; type: ADME, organism-based; method in brief: as §3
[34] = test system: Rattus norvegicus; test: Tested in vivo for the biodistribution in rat fat at 1 hour after intravenous dose of 50 microCi of the drug and 15 ug of estradiol; type: ADME, organism-based, Adipose tissue
[35] = test system: Rattus norvegicus; test: Tested in vivo for the biodistribution in rat muscle after 3 hours following an intravenous dose of 50 microCi of drug in 10%ethanol saline; type: ADME, organism-based, Muscle tissue; method in brief: as §3
[36] = test system: Rattus norvegicus; test: Tested in vivo for the biodistribution in rat uterus at 1 hour after intravenous dose of 50 microCi of the drug and 15 ug of estradiol; type: ADME, organism-based; method in brief: as §2
[37] = test system: Rattus norvegicus; test: Tested in vivo for the biodistribution in rat uterus/muscle after 3 hours following an intravenous dose of 50 microCi of drug in 10%ethanol saline; type: ADME, organism-based, Muscle tissue; method in brief: as §2
[38] = test system: Rattus norvegicus; test: Tested in vivo for the biodistribution in rat uterus after 3 hours following an intravenous dose of 50 microCi of drug in 10%ethanol saline; type: ADME, organism-based; method in brief: as §3

- relative binding affinity (RBA) [1]: 0.26
- logP [2]: 2.72
- relative binding affinity (RBA) [3]: 1.72
- BSI [4]: 151
- NSB [5]: 0.57
SMILES: CO[C@H]1C[C@]2(C)[C@@H](O)CC[C@H]2[C@@H]2CCc3cc(O)ccc3[C@H]21

- relative binding affinity (RBA) [1]: 0.023
- logP [2]: 3.01
- relative binding affinity (RBA) [3]: 0.071
- BSI [4]: 243
- NSB [5]: 0.76
SMILES: C#C[C@]1(O)CC[C@H]2[C@@H]3CCc4cc(O)ccc4[C@H]3[C@@H](OC)C[C@@]21C [MOXESTROL]

- Injected [6]: 0.264%
- Injected [7]: 64.53%
- Injected [8]: 1.03%
- Injected [9]: 1.805%
- Injected [10]: 0.262%
- Injected [11]: 4.03%
- Injected [12]: 0.144%
- Injected [13]: 11.41%
- Injected [14]: 0.277%
- Injected [15]: 33.61%
- Injected [16]: 1.712%
- relative binding affinity (RBA) [1]: 0.147
- Injected [17]: 3.5%
- Injected [18]: 3.934%
- Injected [19]: 3.888%
- Injected [20]: 4.003%
- Injected [21]: 3.375%
- Injected [22]: 8.2%
- Injected [23]: 4.023%
- Injected [24]: 0.709%
- Injected [25]: 0.725%
- Injected [26]: 3.115%
- Injected [27]: 1.365%
- Injected [28]: 0.227%
- Injected [29]: 1.606%
- Injected [30]: 0.815%
- Injected [31]: 1.886%
- Injected [32]: 1.037%
- Injected [33]: 0.493%
- Injected [34]: 2.174%
- Injected [35]: 0.382%
- logP [2]: 4.12
- Injected [36]: 0.88%
- relative binding affinity (RBA) [3]: 11
- BSI [4]: 189
- Injected [37]: 23.55%
- NSB [5]: 2.43
- Injected [38]: 9.09%
SMILES: C#C[C@]1(O)[C@@H](F)C[C@H]2[C@@H]3CCc4cc(O)ccc4[C@H]3[C@@H](CC)C[C@@]21C

- relative binding affinity (RBA) [1]: 3.51
- logP [2]: 3.42
- relative binding affinity (RBA) [3]: 1.81
SMILES: C#C[C@]1(O)CC[C@H]2[C@@H]3CCc4cc(O)ccc4[C@H]3CC[C@@]21C [ETHINYL ESTRADIOL]
